Experimental data collected from several papers.
Each line is one published result; the experiments were not run side by side.
Chymotrypsinogen A: Chymotrypsinogen A (Bos taurus, UniProt P00766)
lecA: PA-I galactophilic lectin (lecA, Pseudomonas aeruginosa, UniProt Q05097)

Structure (SMILES) | target | observed | mode | method | pH | Ki [µM]
CCCC[C@H](NC(=O)[C@H](CCCCN)NC(=O)[C@H](CO)NC(=O)[C@H](CO)NC(=O)OCc1ccccc1)C(=O)N[C@@H](CCCBr)B(O)O | Chymotrypsinogen A | enzyme activity | inhibitor | fluorescence | – | 0.197
NC(=O)C1=CN([C@@H]2O[C@H](COP(=O)(O)OP(=O)(O)OC[C@H]3O[C@@H](n4cnc5c(N)ncnc54)[C@H](O)[C@@H]3O)[C@@H](O)[C@H]2O)C=CC1 | ADH1 (Saccharomyces cerevisiae, UniProt P00330, W83R) | enzyme activity | inhibitor | – | – | 24
CCCC[C@H](NC(=O)[C@H](CCC(N)=O)NC(=O)[C@H](CO)NC(=O)CCCCCN)C(=O)N[C@@H](Cc1ccccc1)B(O)O | Chymotrypsinogen A | enzyme activity | inhibitor | fluorescence | – | 0.00377
NC(=O)C1=CN([C@@H]2O[C@H](COP(=O)(O)OP(=O)(O)OC[C@H]3O[C@@H](n4cnc5c(N)ncnc54)[C@H](O)[C@@H]3O)[C@@H](O)[C@H]2O)C=CC1 | ADH1 (Saccharomyces cerevisiae, UniProt P00330, H49E) | enzyme activity | inhibitor | – | – | 12
C/C(=C\C(=O)OCCCCCCCCC(=O)O)C[C@@H]1OC[C@H](C[C@@H]2O[C@H]2[C@@H](C)[C@H](C)O)[C@@H](O)[C@H]1O | Isoleucine--tRNA ligase (ileS, Escherichia coli K-12, UniProt P00956) | enzyme activity | inhibitor | absorbance | – | 0.0008
O=C(CCCn1cc(CN2CCN(c3cc4c(cc3F)c(=O)c(C(=O)O)cn4C3CC3)CC2)nn1)Nc1ccc(S[C@@H]2O[C@H](CO)[C@H](O)[C@H](O)[C@H]2O)cc1 | lecA | ligand displacement | – | FP | – | 3
Cc1ccc2c(c1)c1c3n2CCNC3CCC1 (stereo not shown) | Amine oxidase [flavin-containing] A (Maoa, Rattus norvegicus, UniProt P21396) | enzyme activity | inhibitor | – | pH 7.5 | 0.77
[N-]=[N+]=NCC(=O)Nc1ccc(S[C@@H]2O[C@H](CO)[C@H](O)[C@H](O)[C@H]2O)cc1 | lecA | ligand displacement | – | FP | – | 4.16
OCC(F)(F)F | ADH1 (Saccharomyces cerevisiae, UniProt P00330, W55R) | enzyme activity | inhibitor | – | – | 74000
[N-]=[N+]=NCCCCC(=O)Nc1ccc(S[C@@H]2O[C@H](CO)[C@H](O)[C@H](O)[C@H]2O)cc1 | lecA | ligand displacement | – | FP | – | 3.67
CCCC[C@H](NC(=O)[C@H](CCC(N)=O)NC(=O)[C@H](CO)NC(=O)[C@H](C)NC(=O)CCCCCN)C(=O)N[C@@H](CCCBr)B(O)O | Chymotrypsinogen A | enzyme activity | inhibitor | fluorescence | – | 0.166
O=C(CCCCn1cc(CN2CCN(c3cc4c(cc3F)c(=O)c(C(=O)O)cn4C3CC3)CC2)nn1)Nc1ccc(S[C@@H]2O[C@H](CO)[C@H](O)[C@H](O)[C@H]2O)cc1 | lecA | ligand displacement | – | FP | – | 3.27
CCCC[C@H](NC(=O)[C@H](CCC(N)=O)NC(=O)[C@H](CO)NC(=O)[C@H](Cc1ccccc1)NC(=O)CCCCCN)C(=O)N[C@@H](CCCBr)B(O)O | Chymotrypsinogen A | enzyme activity | inhibitor | fluorescence | – | 0.58
